From PubChem
Rows were chosen to be rich in hits. Some 2.9% of all compounds tested hit in one or more screens of this group.
PGC1a acetyl inh = PGC1a acetylation modulation, inhibitor mode. U2OS PGC1a acetylation, AlphaScreen anti-acetyl-lysine; with virally co-expressed GCN5 acetyltransferase. inhibition, % at 15.6 µM. 350,000 tested, 0.17% active. AID 651687;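 active = every replicate shows inhibition of at least 40%; inconclusive = mean inhibition at least 40% but some replicate below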
Vif imaging = blocks HIV Vif function | HEK293T cells, Vif self-association by quenched fluorescence, imaging, 24 h | inhibition, % at 7.49 µM | 340,000 tested, 0.35% active; in the data active = inhibition above about 50%, passing the limit was not always enough; inconclusive = no clear call, values can overlap the other calls; inactive = below about 31%
rRNA inh HTS = inhibits bacterial ribosomal RNA function over humanized ribosomes. E. coli WT GFP vs humanized-ribosome RFP mutants, fluorescence, 24 h; stronger effect = lower value; DMSO median 0, no signal -100. GFP signal change (wild-type ribosome), % (no concentration beside the values). 350,000 tested, 1.6% active. AID 720706;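 active = significant combined selectivity score with lowered wild-type GFP, culture density cut under 30%, mutant RFP and density less affected; inactive = any of these conditions unmet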
FGF22 binding = binders of recombinant human FGF22 by thermal shift; Q9HCT0; SYPRO orange fluorescence; percent of sucrose octasulfate shift, DMSO zero; activity (Tm shift, normalised), % at 9.99 µM; 340,000 tested, 1.5% active;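 active = mean Tm shift, scaled 0 neutral to 100 positive control, at about 1.3% or above, every replicate too, limit read from the data; inconclusive = no clear call, values can overlap the other calls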
Target sequence (Q9HCT0 whole entry, looked up): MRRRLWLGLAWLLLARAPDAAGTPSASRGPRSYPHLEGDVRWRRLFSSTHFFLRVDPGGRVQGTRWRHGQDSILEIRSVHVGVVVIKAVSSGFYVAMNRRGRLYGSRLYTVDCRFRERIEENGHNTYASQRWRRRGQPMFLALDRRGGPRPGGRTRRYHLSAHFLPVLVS
PglD DTNB = inhibitors of Campylobacter jejuni PglD acetyltransferase; purified PglD enzyme, DTNB colorimetric CoA detection; inhibition, % at 12.5 µM; 360,000 tested, 0.098% active; AID 602405; in the data active = inhibition above about 16%, passing the limit was not always enough; inconclusive = no clear call, values can overlap the other calls
Cneo AK release = causes C. neoformans cell lysis; lysis activity, % at 15 µM; adenylate kinase release luminescence, 4 h; normalised: neutral wells 0, clomiphene wells 100; AID 651654; 360,000 tested, 0.2% active;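 active = mean lysis activity across replicates of at least 80%, whatever share of replicates individually reach that level; inactive = mean lysis activity below 80%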
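Assay system: Cryptococcus neoformans yeast cells / Dosing: single-point compound dose / Timing: 4 h at 37 °C static, read 1 h later / Measured by: luminescence of released adenylate kinase using an AK detection reagent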
AID977621 = wild-type E. coli growth inhibition versus H69 humanized strain – H69 mutant RFP, wild-type GFP, cherry-pick, dose response | shares compounds with rRNA inh HTS | fluorescence, 24 h | activity change, negative = inhibition at 50 µM | 1,900 tested, under 10 active | AID 977621;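 active = Wild-type ribosome reporter drop at least double the humanized mutant ribosome reporter drop, growth loss under a set limit; inconclusive = no clear call, values can overlap the other calls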;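 also: wild-type GFP and H69 mutant RFP strains grown together 50/50 in each well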
AID977628 = E. coli growth inhibition, wild-type GFP versus h24 humanized RFP strain, dose response, h24 mutant RFP vs wild-type GFP, cherry-pick | shares compounds with rRNA inh HTS | E. coli WT GFP strain growth, fluorescence, 24 h | activity change, negative = inhibition at 50 µM | 1,900 tested, under 10 active | AID 977628;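 active = compound lowering the normal-ribosome reporter at least twice as much as the humanized-ribosome reporter, growth loss under a set limit; inconclusive = no clear call, values can overlap the other calls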;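 also: wild-type GFP and h24 humanized RFP strains co-cultured 1 to 1 per well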
A number is an active result; – = inactive; ? = inconclusive; · = no result given.

SMILES | PGC1a acetyl inh | Vif imaging | rRNA inh HTS | FGF22 binding | PglD DTNB | Cneo AK release | AID977621 | AID977628
CCc1c(C)[nH]n(-c2nc(-c3ccccc3)cs2)c1=O | – | – | – | – | · | · | · | ·
Cc1ccc2sc(N(CCCN(C)C)C(=O)c3ccc(S(=O)(=O)N4CCc5ccccc5C4)cc3)nc2c1C | – | – | -29 | – | – | – | – | –
Cc1noc(C)c1S(=O)(=O)Nc1ccc2c(c1)C(=O)N([C@@H](C)CO)C[C@@H](C)[C@@H](CN(C)C(=O)Nc1ccc(C(F)(F)F)cc1)OCCCC[C@H](C)O2 | – | · | – | – | – | – | · | ·
Cc1ccc2nc(SCC(=O)Nc3c(F)cccc3F)[nH]c2c1 | – | – | -22.2 | · | – | – | · | ?
Cc1ccc(NC(=O)C[n+]2cc(-c3ccccc3)n3c2CCC3)cc1 | – | – | -40.5 | – | – | – | – | ?
CCN(CC)CCOC(=O)CCc1cccc2ccccc12 | – | – | · | · | – | – | · | ·
Cc1noc(C)c1S(=O)(=O)Nc1ccc2c(c1)C(=O)N([C@H](C)CO)C[C@@H](C)[C@@H](CN(C)Cc1ccc(Oc3ccccc3)cc1)O2 | – | · | – | – | – | – | · | ·
CN(C)CCCN=Cc1c(O)n(Cc2ccccc2)c(=O)c2ccccc12 | – | – | · | · | – | – | · | ·
Cc1cc(C(=O)Nc2ccc(Cl)cc2)c(C)n1Cc1cccs1 | · | – | -30 | – | · | · | – | –
CC(CCc1ccccc1)NC(=O)CCC1CCCC1 (stereo not given) | – | – | -21 | – | – | – | – | –
O=C(Cn1c(C(=O)NCc2ccco2)cc2sccc21)c1ccccc1 | – | – | -23 | – | – | – | – | ?
O=C(Cc1cccc(NC(=O)C2CCN(C(=O)CCc3ccccc3)CC2)c1)Nc1cccc(C(=O)N2CCCC2)c1 | – | – | -18.8 | – | – | – | – | ·
COc1cccc(/C=C(/C(=O)OCC(=O)NC2CCCCCCC2)c2ccccc2)c1 | · | – | – | – | · | · | · | ·
CC(C)NC(=O)Nc1ccc2c(c1)C(=O)N([C@@H](C)CO)C[C@@H](C)[C@@H](CN(C)Cc1ccc(C(F)(F)F)cc1)O2 | – | · | – | – | – | – | · | ·
CCC(CO)Oc1cc(NC(=O)c2ccccc2F)c2ncn(C(C)C)c2c1 (stereo not given) | – | – | -20 | – | – | – | · | ?
CCN(CC(=O)Nc1cccc(C#N)c1)CC(=O)Nc1cccc(OC)c1 | – | – | -22.5 | – | · | – | – | ·
CCc1csc(N2[C@H](C#N)[C@H](c3ccc(C4=CCCC4)cc3)[C@H]2CO)n1 | – | · | – | – | – | – | · | ·
C[C@H]1CN([C@@H](C)CO)C(=O)Cc2cc(NS(C)(=O)=O)ccc2O[C@@H]1CN(C)C(=O)NC1CCCCC1 | – | · | – | – | – | – | · | ·
C=CCn1c(C)cc(C(=O)CSc2nnc(C3CC3)n2C2CC2)c1C | – | – | -20 | – | – | – | – | ·
COc1ccc(NC(=O)c2cccs2)cc1C(=O)N1CCN(c2ccccc2)CC1 | – | – | -20.9 | – | – | – | – | –
COc1ccc2c3c(n(C)c2c1)[C@@H](CO)N(C)CC31CCN(S(C)(=O)=O)CC1 | · | · | – | · | · | · | · | ·
COc1ccc(NS(=O)(=O)c2cccc3ccccc23)cc1 | – | – | -38.7 | – | – | – | – | ·
COc1ccc(-n2nc3cc(N)c(Br)cc3n2)cc1 | – | – | -26.9 | – | – | – | – | –
C/C=C/c1cnc2c(c1)C(=O)N([C@H](C)CO)C[C@H](C)[C@@H](CN(C)C(=O)Nc1ccc(OC)cc1)O2 | – | · | – | – | – | – | · | ·
Cc1ccccc1OCc1nc2ccccc2n1C | – | – | -27 | – | – | – | · | –
SMILES | PGC1a acetyl inh | Vif imaging | rRNA inh HTS | FGF22 binding | PglD DTNB | Cneo AK release | AID977621 | AID977628
COc1ccc2nc(SCC(=O)Nc3ccccc3)[nH]c2c1 | · | – | -20.3 | – | · | · | – | ·
O=C(Nc1ccc2c(c1)OCO2)N[C@H]1CC[C@H](CCNC(=O)C2CCOCC2)O[C@@H]1CO | – | · | – | – | – | – | · | ·
CO[C@H]1CN(C)C(=O)c2cc(NC(=O)NC(C)C)ccc2OC[C@H](C)N(Cc2ccc(-c3ccccn3)cc2)C[C@H]1C | – | · | – | – | – | – | · | ·
O=C(CSc1nc2ccccc2[nH]1)Nc1ccccc1F | – | – | -25.9 | – | – | – | · | ?
Nc1ccc2c(c1)C(=O)c1ccccc1-2 | – | – | – | – | – | – | · | ·
CCOC(=O)Cc1nnc(NC(=O)CSc2nc3ccccc3[nH]2)s1 | – | – | -16.9 | – | · | · | · | –
CCCNC(=O)N(C)C[C@H]1Oc2ncc(C#CC3CC3)cc2C(=O)N([C@@H](C)CO)C[C@@H]1C | – | · | – | – | – | – | · | ·
C[C@@H]1CN([C@@H](C)CO)C(=O)c2cc(C3=CCCCC3)cnc2O[C@@H]1CN(C)Cc1ccncc1 | – | · | – | – | – | – | · | ·
COc1ccc(NC(=S)NCCc2ccccc2)c(OC)c1 | – | · | – | – | – | – | · | ·
COc1ccc(-c2nc(NC(C)=O)sc2-c2ccccc2)cc1 | – | – | -17.8 | – | · | · | – | ·
CCn1c(COc2cccc(OC)c2)nnc1SCC(=O)Nc1cc(OC)ccc1OC | – | – | -23 | · | – | – | – | –
COc1ccccc1C1CCN(C(=O)c2ccco2)CC1 | – | – | -23.3 | – | – | – | – | ?
Cc1ccc(SCc2c(C(=O)N/N=C/c3ccc(C)o3)nnn2-c2nonc2N)cc1 | – | – | – | – | – | – | · | ·
O=C([C@@H]1[C@@H](CO)[C@@H]2Cn3c(ccc(-c4ccccc4F)c3=O)[C@H]1N2C(=O)C1CCC1)N1CCOCC1 | · | · | – | – | – | – | · | ·
COc1ccc(OCC(=O)N2CCc3ccccc3C2)cc1 | – | – | – | – | – | – | · | ·
COC(=O)CN1C(=S)N(c2ccc(F)cc2)C(=O)C1CC(=O)Nc1ccc(F)cc1 (stereo not given) | – | – | -23.9 | – | – | – | – | –
Cc1cc(NC(=O)c2cccc(Oc3ccccc3)c2)n[nH]1 | – | · | -22 | – | · | · | · | ?
